Experimental data published in ChEMBL document CHEMBL4265993, “Antibacterial Cyclic Lipopeptide Enamidonins with an Enamide-Linked Acyl Chain from a Streptomyces Species” (2018).
Values after ≈ are worked out from the molar mass of the structure shown. Active and inactive are the calls of the source. The calls are words filed in the database; no cut-off is given here.

Experiments:
Assay type in all cases: functional
Bacillus subtilis [1] = assay: Antibacterial activity against Bacillus subtilis assessed as diameter of inhibition zone after 24 hrs by disk diffusion method
Outline: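 Disk diffusion. B. subtilis colonies cultured 24 h at 28 °C were suspended in sterile distilled water and inoculated onto nutrient agar. A 6 mm i.d. paper disk holding sample was placed on the plate, which was incubated 24 h at 28 °C. Read-out was the inhibition zone.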

Staphylococcus aureus [2] = assay: Antibacterial activity against methicillin-resistant Staphylococcus aureus CCARM 3167 after 24 hrs by two-fold serial dilution method; conditions: CCARM 3167, 24 h
Outline: (§1)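 MIC by broth microdilution. Bacteria were grown to mid-log phase in appropriate growth media and seeded into 96-well plates at 10^5 cells/mL. Compounds, with ciprofloxacin as reference, were prepared in DMSO and tested as serial 2-fold dilutions. MICs were determined in triplicate.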

Staphylococcus aureus [3] = assay: Antibacterial activity against methicillin-resistant Staphylococcus aureus CCARM 3506 after 24 hrs by two-fold serial dilution method; conditions: CCARM 3506, 24 h; outline: as §1
Staphylococcus aureus [4] = assay: Antibacterial activity against quinolone-resistant Staphylococcus aureus CCARM 3505 after 24 hrs by two-fold serial dilution method; conditions: CCARM 3505, 24 h; outline: as §1
Staphylococcus aureus [5] = assay: Antibacterial activity against quinolone-resistant Staphylococcus aureus CCARM 3519 after 24 hrs by two-fold serial dilution method; conditions: CCARM 3519, 24 h; outline: as §1
Staphylococcus aureus [6] = assay: Antibacterial activity against Staphylococcus aureus RN4220 after 24 hrs by two-fold serial dilution method; conditions: RN4220, 24 h
Outline: (§2)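 Broth microdilution MIC. Bacteria grown to mid-log phase in appropriate media and seeded in 96-well microtiter plates at 10^5 cells/mL. Treated with serial 2-fold dilutions of compounds prepared in DMSO, with ciprofloxacin as the reference drug. MIC determined in triplicate.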

Streptococcus pneumoniae = assay: Antibacterial activity against Streptococcus pneumoniae KCTC 5412 after 24 hrs by two-fold serial dilution method; conditions: KCTC 5412, 24 h; outline: as §2
Enterococcus faecalis = assay: Antibacterial activity against Enterococcus faecalis KCTC 5191 after 24 hrs by two-fold serial dilution method; conditions: KCTC 5191, 24 h; outline: as §2
Bacillus subtilis [7] = assay: Antibacterial activity against Bacillus subtilis KCTC 1021 after 24 hrs by two-fold serial dilution method; conditions: KCTC 1021, 24 h; outline: as §2
Acinetobacter baumannii = assay: Antibacterial activity against Acinetobacter baumannii KCTC 2508 after 24 hrs by two-fold serial dilution method; conditions: KCTC 2508, 24 h; outline: as §2
Escherichia coli = assay: Antibacterial activity against Escherichia coli CCARM 1356 after 24 hrs by two-fold serial dilution method; conditions: CCARM 1356, 24 h; outline: as §2
Pseudomonas aeruginosa = assay: Antibacterial activity against Pseudomonas aeruginosa KCTC 2004 after 24 hrs by two-fold serial dilution method; conditions: KCTC 2004, 24 h; outline: as §2

SMILES	Activity (Bacillus subtilis [1])	MIC (Staphylococcus aureus [2])	MIC (Staphylococcus aureus [3])	MIC (Staphylococcus aureus [4])	MIC (Staphylococcus aureus [5])	MIC (Staphylococcus aureus [6])	MIC (Streptococcus pneumoniae)	MIC (Enterococcus faecalis)	MIC (Bacillus subtilis [7])	MIC (Acinetobacter baumannii)	MIC (Escherichia coli)	MIC (Pseudomonas aeruginosa)	diameter of the inhibition zone (DIZ) (Bacillus subtilis [1])
CC(C)C[C@@H]1NC(=O)CNC(=O)[C@@H](N)CNC(=O)[C@@H](CNC(=O)/C=C/NC(=O)/C=C/C=C/CCC/C=C/CC[C@@H](C)O)NC1=O	inactive	–	–	–	–	–	–	–	–	–	–	–	–
CC[C@H](C)[C@@H]1NC(=O)[C@H]([C@@H](C)O)N2C(=O)[C@H](CNC(=O)[C@@H](CNC(=O)/C=C/NC(=O)/C=C/C=C/CCC/C=C/CC[C@@H](C)O)NC1=O)NC2(C)C	–	64 mg/L (≈ 89.4 µM)	16 mg/L (≈ 22.3 µM)	32 mg/L (≈ 44.7 µM)	32 mg/L (≈ 44.7 µM)	32 mg/L (≈ 44.7 µM)	> 128 mg/L	64 mg/L (≈ 89.4 µM)	16 mg/L (≈ 22.3 µM)	> 128 mg/L	> 128 mg/L	> 128 mg/L	13.5 mm
CC(C)C[C@@H]1NC(=O)CN2C(=O)[C@H](CNC(=O)[C@@H](CNC(=O)/C=C/NC(=O)/C=C/C=C/CCC/C=C/CC[C@@H](C)O)NC1=O)NC2(C)C	–	32 mg/L (≈ 47.6 µM)	8 mg/L (≈ 11.9 µM)	16 mg/L (≈ 23.8 µM)	16 mg/L (≈ 23.8 µM)	> 128 mg/L	> 128 mg/L	8 mg/L (≈ 11.9 µM)	16 mg/L (≈ 23.8 µM)	> 128 mg/L	> 128 mg/L	> 128 mg/L	13.5 mm
O=C(O)c1cn(C2CC2)c2cc(N3CCNCC3)c(F)cc2c1=O [CIPROFLOXACIN]	–	4 mg/L (≈ 12.1 µM)	–	32 mg/L (≈ 96.6 µM)	–	–	–	1 mg/L (≈ 3.02 µM)	0.0312 mg/L (≈ 0.0943 µM)	0.25 mg/L (≈ 0.754 µM)	64 mg/L (≈ 193 µM)	–	–
C[C@@H](O)CC/C=C/CCC/C=C/C=C/C(=O)N/C=C/C(=O)NC[C@H]1NC(=O)[C@H](Cc2ccccc2)NC(=O)CNC(=O)[C@@H](N)CNC1=O	inactive	–	–	–	–	–	–	–	–	–	–	–	–
C[C@@H](O)CC/C=C/CCC/C=C/C=C/C(=O)N/C=C/C(=O)NC[C@H]1NC(=O)[C@H](Cc2ccccc2)NC(=O)CN2C(=O)[C@H](CNC1=O)NC2(C)C	–	> 128 mg/L	> 128 mg/L	> 128 mg/L	> 128 mg/L	> 128 mg/L	> 128 mg/L	> 128 mg/L	4 mg/L (≈ 5.67 µM)	> 128 mg/L	> 128 mg/L	> 128 mg/L	15 mm
CC[C@H](C)[C@@H]1NC(=O)[C@H]([C@@H](C)O)NC(=O)[C@@H](N)CNC(=O)[C@@H](CNC(=O)/C=C/NC(=O)/C=C/C=C/CCC/C=C/CC[C@@H](C)O)NC1=O	inactive	–	–	–	–	–	–	–	–	–	–	–	–
